Rows were chosen to be rich in hits. Some 2.9% of all compounds tested hit in one or more screens of this group.
Vif imaging – HIV Vif inhibition; HEK293T cells, Vif self-association by quenched fluorescence, imaging, 24 h; inhibition, % at 7.49 µM; 340,000 tested, 0.35% active; AID 602346; in the data active = inhibition above about 50%, passing the limit was not always enough
PglD DTNB – blocks C. jejuni PglD acetyltransferase activity | AID 602405 | purified PglD enzyme, DTNB colorimetric CoA detection | inhibition, % at 12.5 µM | 360,000 tested, 0.098% active; in the data active = inhibition above about 16%, passing the limit was not always enough
Cneo AK release – Cryptococcus neoformans lysis via adenylate kinase release; C. neoformans lysis, adenylate kinase release luminescence, 4 h; normalised: neutral wells 0, clomiphene wells 100; 360,000 tested, 0.2% active; lysis activity, % at 15 µM;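 active = mean lysis activity across replicates of at least 80%, whatever share of replicates individually reach that level; inactive = mean lysis activity below 80%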
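Material: C. neoformans cells; Schedule: 4 h static compound exposure, 37 °C, read 1 h post-reagent; Measured by: adenylate kinase release luminescence; Read-out: signal increase indicating cell lysis; Controls: Clomiphene as positive lysis control.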
PGC1a acetyl inh – modulators of PGC1a acetylation; U2OS PGC1a acetylation, AlphaScreen anti-acetyl-lysine; with virally co-expressed GCN5 acetyltransferase; inhibition, % at 15.6 µM; 350,000 tested, 0.17% active;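 active = every replicate shows inhibition of at least 40%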
FGF22 binding – shifts melting point of recombinant human FGF22 | recombinant FGF22 thermal shift, SYPRO orange fluorescence; percent of sucrose octasulfate shift, DMSO zero | activity (Tm shift, normalised), % at 9.99 µM | 340,000 tested, 1.5% active;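 active = mean Tm shift, scaled 0 neutral to 100 positive control, at about 1.3% or above, every replicate too, limit read from the data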
Target sequence (Q9HCT0 whole entry, looked up): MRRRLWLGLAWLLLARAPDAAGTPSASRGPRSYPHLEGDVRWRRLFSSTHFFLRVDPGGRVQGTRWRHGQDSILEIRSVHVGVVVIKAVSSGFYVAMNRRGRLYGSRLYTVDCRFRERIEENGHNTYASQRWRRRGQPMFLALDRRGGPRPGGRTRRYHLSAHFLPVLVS
rRNA inh HTS – inhibitors of bacterial rRNA selective over humanized ribosomes | E. coli WT GFP vs humanized-ribosome RFP mutants, fluorescence, 24 h; hits give low values; DMSO median 0, no signal -100 | 350,000 tested, 1.6% active | AID 720706 | GFP signal change (wild-type ribosome), % (concentration not given with the values);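 active = significant combined selectivity score with lowered wild-type GFP, culture density cut under 30%, mutant RFP and density less affected; inactive = any of these conditions unmet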
Numbers stand for hits; 0 = inactive; - = not tested or not shown.

SMILES	Vif imaging	PglD DTNB	Cneo AK release	PGC1a acetyl inh	FGF22 binding	rRNA inh HTS
CCOc1ccccc1Cn1c(=O)sc2ccccc21	0	-	-	-	43.1	0
C(=NOCc1ccccc1)c1cccnc1	0	0	0	-	0	-
CCNC(=O)N1CCN(c2ccc(N3CCN(Cc4ccccc4)[C@H](C)C3)c(C)c2)[C@@H](C)C1	-	-	-	-	40	0
Cc1ccccc1-c1ccc(C2[C@@H]3CN(S(=O)(=O)c4cn(C)cn4)C[C@H]2N3)cc1 (some centres not stated)	-	-	-	0	-	0
O=C(C[C@@H]1C[C@@H]2c3cc(NC(=O)NC4CCCC4)ccc3O[C@@H]2[C@@H](CO)O1)NCc1ccc(-c2ccccc2)cc1	-	0	0	0	0	0
COc1ccc(CNC(=O)c2ccc(Cl)c(NC3=NC4CS(=O)(=O)CC4S3)c2)cc1 (configuration not stated)	0	0	0	-	0	0
CCCCNS(=O)(=O)c1ccc2nc(SCC(=O)c3ccccc3OC)[nH]c2c1	0	0	0	0	0	-45
C[C@H]1CCCCO[C@H](CN(C)C(=O)CCCN(C)C)[C@@H](C)CN([C@@H](C)CO)C(=O)c2cc(NC(=O)c3ccncc3)ccc2O1	-	0	0	0	0	0
O=C(NCc1ccco1)c1ccc(F)c(S(=O)(=O)N2CCCCC2)c1	0	-	-	0	43	0
COc1ccc(-n2nc(C(=O)NCC(=O)Nc3cccc(Cl)c3)c3ccccc3c2=O)cc1OC	53	0	0	0	0	0
CCc1nc(Nc2ccccc2)c2nnn(Cc3ccccc3)c2n1	0	0	0	-	0	-30
S=C1NCN(Cc2ccco2)CN1CCc1ccccc1	0	0	0	0	0	-
CC(=O)Nc1ccc(S(=O)(=O)NCC(=O)OCC(=O)NCc2ccc3c(c2)OCO3)cc1	0	-	-	-	44	0
Cn1c(C(=O)O)c(C=O)c2ccccc21	0	0	0	-	0	0
O=C(CNC(=O)OCc1ccccc1)NC1CCCCCCC1	0	0	0	0	-	-
COc1ccccc1C1CC(=O)Oc2cc(C)c(Cl)cc21 (configuration not stated)	0	0	0	0	0	-21
CC(C)(C)OC(=O)NCCC(=O)N/N=C/c1ccc2ncccc2c1	0	0	0	0	0	0
NC(=O)NC(=O)COC(=O)CCCSc1nc2ccccc2s1	0	0	0	0	0	0
COCC(=O)N1CC2(CCN(Cc3ccc(Cl)cc3)CC2)c2c([nH]c3cc(OC)ccc23)[C@H]1CO	-	-	-	0	0	0
C=CCNc1nc(Cl)nc(Nc2ccc([N+](=O)[O-])cc2)n1	0	-	-	0	44	0
C[C@@H]1CN([C@H](C)CO)C(=O)c2cccc(NC(=O)c3ccncc3)c2O[C@H]1CN(C)C(=O)Nc1ccccc1	-	0	104	0	0	0
O=C(C[C@H]1CC[C@H](NC(=O)Nc2ccc3c(c2)OCO3)[C@H](CO)O1)NCc1ccc(F)cc1	-	0	0	0	0	0
COc1ccc(NC(=O)Nc2ccc3c(c2)C(=O)N([C@H](C)CO)C[C@@H](C)[C@H](CN(C)Cc2ccc(Oc4ccccc4)cc2)O3)cc1	-	0	0	0	0	0
O=[N+]([O-])c1nn(-c2ccc(Cl)cc2)n(O)c1=NCc1cccnc1	0	0	0	0	0	-19
O=C(C[C@H]1CC[C@@H](NS(=O)(=O)c2ccc(F)cc2)[C@H](CO)O1)NCc1ccncn1	-	0	0	0	0	0
SMILES	Vif imaging	PglD DTNB	Cneo AK release	PGC1a acetyl inh	FGF22 binding	rRNA inh HTS
Cc1cc([N+](=O)[O-])nn1CCC(=O)Nc1nccs1	0	-	-	0	43	0
O=c1c2ccc([N+](=O)[O-])cc2ncn1CCOc1ccc(Cl)cc1	0	0	0	0	0	0
O=C(N/N=C/c1cccs1)c1cc(-c2ccncc2)nc2ccccc12	117	-	-	-	-	-
N/C(=N\NC(=O)c1ccc(F)cc1)c1cc2ccccc2oc1=O	0	-	-	0	43	0
Cc1cc(Br)ccc1SCC(=O)OCC(=O)NCc1ccco1	0	0	0	0	0	-18
O=C(NCCc1c[nH]c2ccccc12)c1ccco1	0	0	0	0	0	0
CCn1c(SCC(=O)NCC2CCCO2)nnc1-c1c[nH]c2ccccc12 (configuration not stated)	0	0	0	0	-	-
Cc1ccc(-c2cc(Cc3ccccc3)c(=O)[nH]n2)cc1	0	0	0	0	0	-36.5
c1ccc2c(C3=NNC(=NC4CCCCC4)SC3)c[nH]c2c1	0	-	-	-	0	-34
Nc1nonc1-c1nc2ccccc2n1CC(=O)Nc1ccccc1	0	0	0	0	0	0
COC(=O)c1c(CC[C@@H](CO)NC(=O)N[C@H](Cn2cc(Cc3ccccc3)nn2)C(C)C)oc(C(C)=O)c1C(=O)OC	-	-	0	0	0	-
Fc1ccc(-c2nnc(-c3ccc4ccccc4c3)o2)cc1	0	0	0	0	0	-6.9
C[C@@H]1CN([C@@H](C)CO)C(=O)c2cc(N(C)C)ccc2O[C@@H]1CN(C)C(=O)Nc1ccc(C(F)(F)F)cc1	-	0	117	0	0	0
COc1ccc2c3c(n(C)c2c1)[C@@H](CO)N(C(=O)NC1CCCC1)CC31CN(C)C1	-	-	-	-	-	0
CCN(CC)CCNC(=O)c1ccc2c(c1NCCO)C(=O)c1ccccc1C2=O	0	0	0	91.6	0	0
CN(C(=O)CS(=O)(=O)Cc1ccccc1Cl)c1ccccc1	0	0	0	0	43	0
CN1C(=O)/C(=C/c2cccc(Cl)c2)Sc2ccc(C(=O)N3CCCC3)cc21	-	-	-	-	0	-35
C[C@@H]1CCCCO[C@@H](CN(C)C(=O)CCC(F)(F)F)[C@H](C)CN([C@H](C)CO)C(=O)c2cc(NC(=O)c3ccncc3)ccc2O1	-	-	-	0	0	0
CCc1ccc(S(=O)(=O)/N=C2\C=C(Nc3ccc(O)cc3)C(=O)c3ccccc32)cc1	0	0	0	63	-	-
CCc1ccc(C(=O)COC(=O)CNC(=O)c2ccc(Br)o2)cc1	0	0	0	0	0	-22
Cc1noc(C)c1NC(=O)Nc1ccc2c(c1)CC(=O)N([C@@H](C)CO)C[C@@H](C)[C@@H](CN(C)CC1CC1)O2	-	0	0	0	0	0
Cc1ccc(-c2csc3nc(C(C)C)oc(=O)c23)c(C)c1	0	0	0	0	0	-24

Screening results deposited in PubChem by Broad Institute.
